Substitutions are numbered along the chain they refer to. Where two headings read alike, the source gives them in different places.
Legend:
CckA_ΔTM F539A = conditions: cited from earlier work
CckA_ΔTM Y514D = conditions: cited from earlier work
CckA_ΔTM W523A = conditions: cited from earlier work
CckA_ΔTM [1] = target: T1, CckA_ΔTM (Caulobacter vibrioides, UniProt Q9X688); experiment: CckA phosphorylation assay by autoradiography; format: biochemical, Caulobacter crescentus; conditions: for net CckA_ΔTM~P after addition of effector: ADP or c-di-GMP added after 30 min of incubation with 500 μM ATP
T1 sequence (Q9X688 72-691): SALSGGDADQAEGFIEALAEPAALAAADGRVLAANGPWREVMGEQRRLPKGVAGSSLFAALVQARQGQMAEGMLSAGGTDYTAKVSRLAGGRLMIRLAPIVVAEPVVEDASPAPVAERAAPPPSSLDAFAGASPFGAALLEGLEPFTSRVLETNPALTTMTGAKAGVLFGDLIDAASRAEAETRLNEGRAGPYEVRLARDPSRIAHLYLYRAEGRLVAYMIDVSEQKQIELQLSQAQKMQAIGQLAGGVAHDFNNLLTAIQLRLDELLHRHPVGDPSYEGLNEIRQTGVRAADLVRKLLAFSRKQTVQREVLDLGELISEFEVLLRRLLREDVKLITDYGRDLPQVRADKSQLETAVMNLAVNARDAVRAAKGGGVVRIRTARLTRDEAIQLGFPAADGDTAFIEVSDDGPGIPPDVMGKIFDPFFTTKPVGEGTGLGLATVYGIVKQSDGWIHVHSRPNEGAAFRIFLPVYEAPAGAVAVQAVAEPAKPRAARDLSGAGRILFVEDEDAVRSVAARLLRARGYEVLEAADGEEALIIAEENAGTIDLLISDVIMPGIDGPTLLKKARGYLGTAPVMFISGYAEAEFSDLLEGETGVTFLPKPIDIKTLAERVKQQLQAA
In short: (§1)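 MBP-tagged CckA_ΔTM (residues S72–A691) or its point mutants are incubated at room temperature with 500 μM ATP plus 5 μCi γ32P-ATP. Further nucleotides are added at set times. Where applicable, ATP is converted to ADP with 1.5 U hexokinase and 5 mM D-glucose. Reactions are stopped in SDS sample buffer and run on 10% SDS gels. Wet gels are exposed to a phosphor screen (0.5–3 h) and scanned.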

CckA_ΔTM G515D = target: T2, CckA_ΔTM G515D (Caulobacter vibrioides, UniProt Q9X688, G515D); experiment: CckA phosphorylation assay by autoradiography, G515D; format: biochemical, Caulobacter crescentus; conditions: 15 min of ATP incubation, 75 μM c-di-GMP
T2 sequence (Q9X688 72-691 G515D): T1 sequence (Q9X688 72-691) with G444D
In short: as §1

CckA_CA = target: T3, CckA_CA (Caulobacter vibrioides, UniProt Q9X688); experiment: ITC ligand binding to CckA_CA; set-up: species or system Caulobacter crescentus
T3 sequence (Q9X688 379-545): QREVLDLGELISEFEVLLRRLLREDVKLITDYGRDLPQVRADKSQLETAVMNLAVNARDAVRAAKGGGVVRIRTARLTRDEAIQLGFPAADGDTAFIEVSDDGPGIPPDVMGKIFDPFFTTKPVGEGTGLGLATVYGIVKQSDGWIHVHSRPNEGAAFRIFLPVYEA
In short: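 Protein was expressed in E. coli Rosetta (DE3), induced with 0.1 mM IPTG at 22°C, and purified by Ni-NTA then gel filtration (30 mM Tris-HCl pH 7.5, 100 mM NaCl, 5 mM MgCl2). Isothermal titration calorimetry was run at 25 or 12°C, stirring 300 rpm, 200 s preinjection delay, 250 s recording interval. Data were fitted to a single-site model, refitted with N fixed at 1.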

CckA_ΔTM G318A = target: T4, CckA_ΔTM G318A (Caulobacter vibrioides, UniProt Q9X688, G318A); experiment: CckA phosphorylation assay by autoradiography, G318A; format: biochemical, Caulobacter crescentus; conditions: 15 min of ATP incubation, 75 μM c-di-GMP
T4 sequence (Q9X688 72-691 G318A): T1 sequence (Q9X688 72-691) with G247A
In short: as §1

CckA_ΔTM [2] = target: T1, CckA_ΔTM; experiment: Global fit of kinetic model to CckA_ΔTM phosphorylation progress curves; format: biochemical, Caulobacter crescentus; conditions: simulations; rate with which the data can be fit
In short: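 Progress curves of net CckA_ΔTM~P come from radiolabelled ATP reactions, with ADP or c-di-GMP added to aliquots after 30 min. The curves were globally fitted to a kinetic model using standard first- and second-order reaction kinetics, set up as a system of coupled ordinary differential equations. Rate parameters such as kr are taken from that global fit.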

Row | Structure (SMILES) | c-di-GMP binding in UV-cross-linking experiments (CckA_ΔTM F539A) | c-di-GMP binding in UV-cross-linking experiments (CckA_ΔTM Y514D) | c-di-GMP binding in UV-cross-linking experiments (CckA_ΔTM W523A) | net CckA phosphorylation with effector present throughout (CckA_ΔTM [1]; 15 min of ATP incubation, 75 μM c-di-GMP) | net CckA_ΔTM~P after addition of effector (CckA_ΔTM [1]) | response of net phosphorylation to c-di-GMP (in vitro phenotype) (CckA_ΔTM G515D) | Kd (CckA_CA; read-out: Kd, c-di-GMP binding, Fig. 3C (in the presence of 5 mM ADP or AMPPNP)) [µM] | response of net phosphorylation to c-di-GMP (CckA_ΔTM G318A) | rate of debinding (kr) (CckA_ΔTM [2]) | Kd (CckA_CA; read-out: Kd, AMPPNP binding, - c-di-GMP, 12°C) [µM]
1 | Nc1nc2c(ncn2[C@@H]2O[C@@H]3COP(=O)(O)O[C@H]4[C@@H](O)[C@H](n5cnc6c(=O)[nH]c(N)nc65)O[C@@H]4COP(=O)(O)O[C@H]3[C@H]2O)c(=O)[nH]1 [c-di-GMP, cyclic di–guanosine monophosphate] | lack of c-di-GMP binding | lack of c-di-GMP binding | lack of c-di-GMP binding | effectively blocked | efficiently and rapidly dephosphorylated | identical to that of G318A | ~20 | virtually no response |  | 
2 | Nc1ncnc2c1ncn2[C@@H]1O[C@H](COP(=O)(O)OP(=O)(O)O)[C@@H](O)[C@H]1O [ADP, adenosine diphosphate] |  |  |  |  | dose-dependent boost in dephosphorylation |  |  |  | 10^−2 to 10^−3 s^−1 | 
3 | Nc1ncnc2c1ncn2[C@@H]1O[C@H](COP(=O)(O)OP(=O)(O)NP(=O)(O)O)[C@@H](O)[C@H]1O [AMPPNP] |  |  |  |  |  |  |  |  |  | ~10
